Laboratory results reported in ChEMBL document CHEMBL1124186, “Synthesis and evaluation of tylosin-related macrolides modified at the aldehyde function: a new series of orally effective antibiotics” (1988).
Values after ≈ are worked out from the molar mass of the structure shown.

Tests used:
[1] = system: Streptococcus pyogenes; assay: In vivo effective dose against experimental infections in rodent caused by Streptococcus pyogenes C203 when administered sc; type: functional
[2] = system: Streptococcus pyogenes; assay: Effective dose against Streptococcus pyogenes C203 when administered orally; type: functional; settings: po
Method in brief: (§1)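 Mouse protection test: infected mice were dosed twice, at 1 and 5 h postinfection, either subcutaneously or orally. […] The result is expressed as ED50 in mg/kg × 2.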

[3] = system: Streptococcus pyogenes; assay: Antimicrobial activity against Streptococcus pyogenes C203; type: functional
[4] = system: Streptococcus pyogenes; assay: Effective dose against Streptococcus pyogenes C203 when administered sc; type: functional; method in brief: as §1
[5] = system: Streptococcus pneumoniae; assay: In vitro antimicrobial activity against Streptococcus pneumoniae; type: functional
[6] = system: Streptococcus pyogenes; assay: In vitro antimicrobial activity against Streptococcus pyogenes C203; type: functional
[7] = system: Enterococcus faecium; assay: In vitro antimicrobial activity against Streptococcus faecium X66; type: functional, streptococcus fae-cium
[8] = system: Haemophilus influenzae; assay: In vitro antimicrobial activity against Haemophilus influenzae.; type: functional
[9] = system: Staphylococcus aureus; assay: In vitro antimicrobial activity against Staphylococcus aureus X1; type: functional
[10] = system: Staphylococcus epidermidis; assay: In vitro antimicrobial activity against Staphylococcus epidermidis EPI1; type: functional
[11] = system: Streptococcus pyogenes; assay: In vivo effective dose against experimental infections in rodent caused by Streptococcus pyogenes C203 when administered orally; type: functional; settings: po

- MIC [3]: 8 µg/mL (≈ 10.8 µM)
- MIC [5]: 2 µg/mL (≈ 2.69 µM)
- MIC [6]: 0.25 µg/mL (≈ 0.336 µM)
- MIC [7]: 8 µg/mL (≈ 10.8 µM)
- MIC [8]: 8 µg/mL (≈ 10.8 µM)
- MIC [9]: 0.25 µg/mL (≈ 0.336 µM)
- MIC [10]: 0.25 µg/mL (≈ 0.336 µM)
SMILES: CC[C@H]1OC(=O)C[C@@H](O)[C@H](C)[C@@H](O[C@@H]2O[C@H](C)[C@@H](O)[C@H](N(C)C)[C@H]2O)[C@@H](C)C[C@@H](C)C(=O)/C=C/C(C)=C/[C@@H]1CO[C@@H]1O[C@H](C)[C@@H](O)[C@@H](OC)[C@H]1OC
- ED50 [1]: 1.6 mg/kg
- ED50 [2]: 1.6 mg/kg
- ED50 [4]: 0.25 mg/kg
- ED50 [11]: 8 mg/kg
